Results as given in PMC6064589 (Diabetes Therapy, 2018).
Where two headings read alike, the source gives them in different places.

Columns and labels:
healthy subjects [1] = assay type: in vivo, human; conditions: single oral 400 mg dose, N = 76
Outline: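 Placebo-arm subjects received single oral 400 mg positive control or matching placebo in nested crossover, before (baseline) and after (week 15) placebo treatment. […] Supine Holter ECGs pre-dose and 1, 2, 3, 6, 12, 18, 24 h. QTcI analysed by ANOVA (treatment, period, subject fixed; pre-dose QTcI covariate). 3 and 6 h confirmatory with 95% CI; other times with 90% CI.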

healthy subjects [2] = assay type: in vivo, human
Outline: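 Healthy subjects randomised to once-weekly s.c. test peptide or placebo, escalated every 4 weeks (0.25, 0.5, 1.0, 1.5 mg) over 16 weeks. Supine continuous 12-lead Holter (Mason-Likar) ECGs at steady state of each level: pre-dose and 12, 18, 24, 25, 26, 27, 30, 36, 42, 48 h. QT/RR measured semi-automatically, lead II. QTcI=QT/RR^β (subject-specific β); QTcL, QTcF, QTcB. Placebo-subtracted baseline-adjusted means, two-sided 90% CIs.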

healthy subjects [3] = test: Other ECG assessments; assay type: in vivo, human
Outline: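 ECGs come from the same Holter recordings: 11 time points, pre-dose to 48 h after last dose at 0.5, 1.0 and 1.5 mg. HR, PR and QRS use the same model. Outlier cut-offs: HR <50 or >100 bpm; PR >220 ms and/or >25% change from baseline; QRS >110 ms and/or >25% change. A cardiologist read one random ECG per time point for T/U wave abnormalities.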

[4] = Pharmacokinetics of semaglutide at steady state of each dose level; assay type: in vivo, human; conditions: doses 0.25-1.5 mg at steady state
healthy subjects [5] = test: Safety and tolerability; assay type: in vivo, human
Outline: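 Healthy subjects received s.c. test peptide or placebo once weekly for 16 weeks, escalating 0.25→0.5→1.0→1.5 mg every 4 weeks, with 5–7-week follow-up. Some injections were given on-site, the rest self-administered. Recorded: adverse events, hypoglycaemic events, anti-drug antibodies at follow-up, haematology, biochemistry, urinalysis, calcitonin, vital signs, ECG, physical examination, body weight and fasting plasma glucose changes from baseline.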

[6] = phase 3 trials; cited from earlier work
[7] = system: dipeptidyl peptidase-4 (DPP-4); conditions: due to substitution at position 8; cited from earlier work
healthy subjects [8] = conditions: cited from earlier work
[9] = 1.5 mg at steady state, 0-48 h after dosing
[10] = s.c. once weekly, escalated 0.25 to 1.5 mg over 16 weeks, N = 83

Compound: COc1c(N2C[C@@H]3CCCN[C@@H]3C2)c(F)cc2c(=O)c(C(=O)O)cn(C3CC3)c12 [moxifloxacin]
- Estimated treatment difference moxifloxacin vs. placebo, QTcI (healthy subjects [1]; 1 h after dosing): 10.0 ms
- Estimated treatment difference moxifloxacin vs. placebo, QTcI (healthy subjects [1]; 2 h after dosing): 12.3 ms
- Estimated treatment difference moxifloxacin vs. placebo, QTcI (healthy subjects [1]; 3 h after dosing (confirmatory endpoint)): 12.3 ms
- Estimated treatment difference moxifloxacin vs. placebo, QTcI (healthy subjects [1]; 6 h after dosing (confirmatory endpoint)): 8.9 ms

Compound: CC[C@H](C)[C@H](NC(=O)[C@H](Cc1ccccc1)NC(=O)[C@H](CCC(=O)O)NC(=O)[C@H](CCCCNC(=O)COCCOCCNC(=O)COCCOCCNC(=O)CC[C@H](NC(=O)CCCCCCCCCCCCCCCCC(=O)O)C(=O)O)NC(=O)[C@H](C)NC(=O)[C@H](C)NC(=O)[C@H](CCC(N)=O)NC(=O)CNC(=O)[C@H](CCC(=O)O)NC(=O)[C@H](CC(C)C)NC(=O)[C@H](Cc1ccc(O)cc1)NC(=O)[C@H](CO)NC(=O)[C@H](CO)NC(=O)[C@@H](NC(=O)[C@H](CC(=O)O)NC(=O)[C@H](CO)NC(=O)[C@@H](NC(=O)[C@H](Cc1ccccc1)NC(=O)[C@@H](NC(=O)CNC(=O)[C@H](CCC(=O)O)NC(=O)C(C)(C)NC(=O)[C@@H](N)Cc1cnc[nH]1)[C@@H](C)O)[C@@H](C)O)C(C)C)C(=O)N[C@@H](C)C(=O)N[C@@H](Cc1c[nH]c2ccccc12)C(=O)N[C@@H](CC(C)C)C(=O)N[C@H](C(=O)N[C@@H](CCCNC(=N)N)C(=O)NCC(=O)N[C@@H](CCCNC(=N)N)C(=O)NCC(=O)O)C(C)C [semaglutide]
- Upper limits of all 11 two-sided 90% CIs for the mean ΔΔQTcI (healthy subjects [2]; 0.5 mg at steady state, 0-48 h after dosing): < 10 ms
- Upper limits of all 11 two-sided 90% CIs for the mean ΔΔQTcI (healthy subjects [2]; 1.0 mg at steady state, 0-48 h after dosing): < 10 ms
- Maximum upper limit of the two-sided 90% CI for the time-matched ΔΔQTcI (healthy subjects [2]; [9]): 0.3 ms
- Upper limits of the 11 two-sided 90% CIs of ΔΔQTcI (healthy subjects [2]; [9]): < 10 ms
- Prolongation of the uncorrected QT interval, QTcL or QTcF (healthy subjects [2]; doses of 0.5, 1.0 and 1.5 mg at steady state): No prolongation was observed
- QTcB, upper limits of the 90% CIs (healthy subjects [2]; for at least one time point at all dose levels): > 10 ms
- Increased PR interval of > 25% above baseline (healthy subjects [3]; 0.5 mg group): none
- Increased PR interval of > 25% above baseline (healthy subjects [3]; 1.0 and 1.5 mg treatment groups): five
- Second-degree or higher-grade atrioventricular block (healthy subjects [3]; all ECGs evaluated by the cardiologist): no observations of a second-degree atrioventricular block or higher-grade atrioventricular blocks
- Changes in QRS complex duration of > 25% above baseline (healthy subjects [3]; any of the treatment arms): No changes
- Subjects with T wave abnormalities (healthy subjects [3]; doses 0.5 or 1.0 mg, female subjects, all of no clinical relevance): three
- U wave abnormalities (healthy subjects [3]; either group): no U wave abnormalities were observed
- Increase in AUC0−48h and Cmax with increasing dose [4]: consistent with dose proportionality
- Diastolic BP change from baseline to last dose (healthy subjects [5]; 16-week treatment, mean ± SD): 5 ± 8 mmHg
- HR change from baseline to last dose (vital signs) (healthy subjects [5]; 16-week treatment, mean ± SD): 10 ± 9 bpm
- Development of anti-semaglutide antibodies (healthy subjects [5]; at follow-up): no subjects developed anti-semaglutide antibodies
- Severe hypoglycemic episodes (healthy subjects [5]; in vivo): No severe hypoglycemic episodes were reported
- Events leading to withdrawal, percentage of subjects (healthy subjects [5]; [10]): 2.4%
- Gastrointestinal disorders (predominantly nausea, vomiting and diarrhea), subjects (healthy subjects [5]; [10]): 56.6%
- Metabolism and nutrition disorders (predominantly decreased appetite), subjects (healthy subjects [5]; [10]): 51.8%
- Mean increases in HR with semaglutide versus placebo [6]: up to 3 bpm
- Susceptibility to degradation by dipeptidyl peptidase-4 (DPP-4) [7]: less susceptible to degradation

Compound: albiglutide
- PR interval prolongation (healthy subjects [8]): A PR interval prolongation has also been observed
- Prolongation of the QTcI interval or QTc by other correction methods (healthy subjects [8]; healthy subjects): neither albiglutide administered once weekly nor liraglutide administered once daily have been observed to prolong the QTcI interval

Compound: dulaglutide
- QTc prolongation (healthy subjects [8]; administered once weekly): not associated with QTc prolongation
- PR interval prolongation (healthy subjects [8]): A PR interval prolongation has also been observed

Compound: exenatide
- Correlation between exposure and QTc interval (healthy subjects [8]; single dose): positive correlation
- Prolongation of QTcP or QTcI (healthy subjects [8]; supratherapeutic concentrations, intravenous, healthy subjects): no prolongation

Compound: liraglutide
- PR interval prolongation (healthy subjects [8]): A PR interval prolongation has also been observed
- Prolongation of the QTcI interval or QTc by other correction methods (healthy subjects [8]; healthy subjects): neither albiglutide administered once weekly nor liraglutide administered once daily have been observed to prolong the QTcI interval
